Measurements taken from ChEMBL document CHEMBL3272238, “Synthesis and biological evaluation of fragmented derivatives of tetrahydroisoquinolines. 3. Trimetoquinol studies” (J Med Chem, 1976).
Active and inactive are the calls of the source.

Experiments:
[1] = species on record: Cavia porcellus; assay: Chronotropic activity in guinea pig atrium assessed as increase in atrial rate by force displacement transducer analysis; format: functional, tissue-based; conditions: Cardiac atrium
Summary of the method: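 Isolated right atrium given cumulative test doses, with rate recorded over 3 min per dose at 1- and 3-min readings. Chronotropic responses were expressed relative to the maximum from 10⁻⁵ M isoproterenol added at the end of each run. ED₅₀ (half-maximal) was taken from individual plots.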

[2] = species on record: Cavia porcellus; assay: Agonist activity at beta-adrenoceptor in guinea pig trachea assessed as […] of carbachol-induced contraction by force-displacement transducer analysis; format: tissue-based
Summary of the method: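 Tissue strips held at 1 g tension in Krebs bicarbonate-glucose solution at 37°, equilibrated 1-1.5 h, then drug-induced tension changes recorded isometrically. Cumulative log-concentration curves were built, and the ED₅₀ (concentration giving half-maximal response) was read from each curve.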

[3] = species on record: Rattus norvegicus; assay: Induction of lipolysis in Sprague-Dawley rat fat cells assessed as increase in glycerol level at 10^-8 to 10^-4 M; format: functional
Summary of the method: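 Fat cells from epididymal tissue of nonfasted male rats (200–250 g) were isolated by collagenase digestion in Krebs bicarbonate with 3% BSA. Drug (1×10⁻⁸–3×10⁻⁴ M) was incubated 1 h at 37° in air, stopped with equal-volume 10% TCA, and glycerol assayed. Release was normalized to 10⁻⁶ M isoproterenol maximum; mean of N=3 ± SEM.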

Measured: Activity

CNC(Cc1cc(OC)c(OC)c(OC)c1)c1ccc(O)c(O)c1 (stereo not given)
active: all assays above

COc1cc(CC(NC(C)C)c2ccc(O)c(O)c2)cc(OC)c1OC (stereo not given)
active: all assays above

CCNC(Cc1cc(OC)c(OC)c(OC)c1)c1ccc(O)c(O)c1 (stereo not given)
active: all assays above

COc1cc(C[C@@H]2NCCc3cc(O)c(O)cc32)cc(OC)c1OC (racemic)
active: all assays above

COc1cc(CC(N)c2ccc(O)c(O)c2)cc(OC)c1OC (stereo not given)
active: all assays above
